Source: ChEMBL document CHEMBL3352295, “Neuroprotective Xanthones from the Root Bark of Cudrania tricuspidata” (J Nat Prod, 2014)

Tested on: not listed separately
Experiment: Neuroprotective activity against 6-hydroxydopamine-induced human SH-SY5Y cell death after 24 hrs by MTT assay
Assay type: functional, cell-based
Summary of the method: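 SH-SY5Y cells seeded at 2 × 10^4 cells/well, grown 24 h, then exposed to 100 μM 6-OHDA together with test compounds (at least four concentrations) for 24 h. Viability by MTT (0.5 mg/mL in PBS, 37 °C, 4 h), formazan dissolved in DMSO, absorbance 540 nm. EC50 = half-maximal protection, from semilog concentration–effect plot; triplicate, mean ± SD; curcumin positive control.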

In order of falling EC50:
1. C=CC(C)(C)c1c(O)cc(O)c2c(=O)c3c(CC(O)C(=C)C)c(O)c(O)cc3oc12 (stereo not given)  16.6 µM
2. CC1(C)C=Cc2c(cc(O)c3c(=O)c4cc(O)ccc4oc23)O1 [NIGROLINEAXANTHONE F]  15.5 µM
3. C=CC(C)(C)c1c(O)cc2oc3c(CC=C(C)C)c(O)c(O)cc3c(=O)c2c1O [CUDRAXANTHONE L]  8.2 µM
4. C=CC(C)(C)c1c(O)cc(O)c2c(=O)c3c(CC(=O)C(=C)C)c(OC)c(O)cc3oc12  7.2 µM
5. COc1cc(/C=C/C(=O)CC(=O)/C=C/c2ccc(O)c(OC)c2)ccc1O [CURCUMIN]  6 µM
6. CC1(C)C=Cc2c(cc(O)c3c(=O)c4cccc(O)c4oc23)O1  5.1 µM
7. CC1(C)C=Cc2c(cc(O)c3c(=O)c4c5c(ccc4oc23)OC(C)(C)C=C5)O1  4.5 µM
8. CC(C)=CCc1c2c(c(O)c3c(=O)c4ccc(O)c(O)c4oc13)C(C)(C)C(C)O2 (stereo not given)  3 µM
9. CC(C)=CCc1c(O)c(O)cc2c(=O)c3c4c(c(O)cc3oc12)C(C)(C)C(C)O4 (stereo not given)  2.4 µM
10. C=CC(C)(C)c1c(OC)cc(O)c2c(=O)c3c(CC(O)C(=C)C)c(O)c(O)cc3oc12 (stereo not given)  2.3 µM
11. CC1Oc2cc3oc4c5c(c(O)cc4c(=O)c3c(O)c2C1(C)C)OC(C)(C)C(O)C5 (stereo not given)  2.2 µM
12. C=CC(C)(C)c1c(O)cc(O)c2c(=O)c3c(cc(O)c4oc(C(=C)C)cc43)oc12  0.8 µM
13. C=CC(C)(C)c1c(O)cc(O)c2c(=O)c3ccc(O)c(OC)c3oc12  0.7 µM

Tested on: SH-SY5Y
Experiment: Ratio of curcumin EC50 to compound EC50 for neuroprotective activity against 6-hydroxydopamine-induced human SH-SY5Y cell death after 24 hrs by MTT assay
Assay type: functional
Summary of the method: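 SH-SY5Y cells seeded at 2 × 10^4 cells/well and grown 24 h. Cells then received 100 μM 6-OHDA together with test samples at ≥4 concentrations for a further 24 h. Viability was read by MTT (0.5 mg/mL in PBS, 37 °C, 4 h), with formazan dissolved in DMSO and read at 540 nm. EC50 (half-maximal protection) was taken from semilog plots, triplicate, mean ± SD. Curcumin was the reference.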

In order of rising “Ratio EC50” value:
1. C=CC(C)(C)c1c(O)cc(O)c2c(=O)c3ccc(O)c(OC)c3oc12  7
2. C=CC(C)(C)c1c(O)cc(O)c2c(=O)c3c(cc(O)c4oc(C(=C)C)cc43)oc12  7
